# Results reported in paper PMC4064470 (Journal of medicinal chemistry, 2013).
# Key:
# [1] = biological target: T1, recombinant human VAP-1 (Homo sapiens, UniProt Q16853); experiment: In vitro inhibition of recombinant human VAP-1 activity; format: biochemical; details: control compound
# T1 sequence (Q16853 1-763): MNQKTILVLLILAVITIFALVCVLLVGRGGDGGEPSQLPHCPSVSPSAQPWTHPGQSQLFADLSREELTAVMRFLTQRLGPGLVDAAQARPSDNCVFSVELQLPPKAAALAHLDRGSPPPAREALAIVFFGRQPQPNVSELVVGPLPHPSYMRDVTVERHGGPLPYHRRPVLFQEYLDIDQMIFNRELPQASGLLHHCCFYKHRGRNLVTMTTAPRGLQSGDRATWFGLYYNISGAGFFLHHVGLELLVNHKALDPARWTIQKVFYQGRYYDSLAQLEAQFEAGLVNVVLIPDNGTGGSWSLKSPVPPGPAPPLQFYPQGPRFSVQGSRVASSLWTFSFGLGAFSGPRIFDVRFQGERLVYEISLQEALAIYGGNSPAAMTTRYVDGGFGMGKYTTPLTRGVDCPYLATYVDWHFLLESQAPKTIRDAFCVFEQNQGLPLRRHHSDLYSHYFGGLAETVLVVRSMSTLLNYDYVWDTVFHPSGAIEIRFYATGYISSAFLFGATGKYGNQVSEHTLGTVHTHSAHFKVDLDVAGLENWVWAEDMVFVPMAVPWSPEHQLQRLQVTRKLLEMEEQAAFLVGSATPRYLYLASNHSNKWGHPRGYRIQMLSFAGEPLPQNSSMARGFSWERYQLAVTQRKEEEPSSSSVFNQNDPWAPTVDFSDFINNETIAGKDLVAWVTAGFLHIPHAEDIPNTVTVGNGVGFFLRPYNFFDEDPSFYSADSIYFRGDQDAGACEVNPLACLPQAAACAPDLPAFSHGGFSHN
# Method in brief: (§1)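 Enzyme source was lysate of CHO cells stably transfected with VAP-1 (native CHO has negligible activity), dosed to give 0.6 A490/h. Test compound (1 nM–50 μM) was preincubated 30 min at 37 °C with 0.2 M potassium phosphate pH 7.6, 1 mM 2,4-dichlorophenol, 500 μM 4-aminoantipyrine and 4 U/ml HRP. Then 1 mM benzylamine (final) was added for 1 h at 37 °C and A490 read. Percent inhibition was background-corrected and IC50 fitted, from two to six experiments.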
# [2] = biological target: T2, recombinant mouse VAP-1 (Mus musculus, UniProt O70423); experiment: In vitro inhibition of recombinant mouse VAP-1 activity; format: biochemical; details: control compound; mouse VAP-1 in Figure 1
# T2 sequence (O70423 1-765): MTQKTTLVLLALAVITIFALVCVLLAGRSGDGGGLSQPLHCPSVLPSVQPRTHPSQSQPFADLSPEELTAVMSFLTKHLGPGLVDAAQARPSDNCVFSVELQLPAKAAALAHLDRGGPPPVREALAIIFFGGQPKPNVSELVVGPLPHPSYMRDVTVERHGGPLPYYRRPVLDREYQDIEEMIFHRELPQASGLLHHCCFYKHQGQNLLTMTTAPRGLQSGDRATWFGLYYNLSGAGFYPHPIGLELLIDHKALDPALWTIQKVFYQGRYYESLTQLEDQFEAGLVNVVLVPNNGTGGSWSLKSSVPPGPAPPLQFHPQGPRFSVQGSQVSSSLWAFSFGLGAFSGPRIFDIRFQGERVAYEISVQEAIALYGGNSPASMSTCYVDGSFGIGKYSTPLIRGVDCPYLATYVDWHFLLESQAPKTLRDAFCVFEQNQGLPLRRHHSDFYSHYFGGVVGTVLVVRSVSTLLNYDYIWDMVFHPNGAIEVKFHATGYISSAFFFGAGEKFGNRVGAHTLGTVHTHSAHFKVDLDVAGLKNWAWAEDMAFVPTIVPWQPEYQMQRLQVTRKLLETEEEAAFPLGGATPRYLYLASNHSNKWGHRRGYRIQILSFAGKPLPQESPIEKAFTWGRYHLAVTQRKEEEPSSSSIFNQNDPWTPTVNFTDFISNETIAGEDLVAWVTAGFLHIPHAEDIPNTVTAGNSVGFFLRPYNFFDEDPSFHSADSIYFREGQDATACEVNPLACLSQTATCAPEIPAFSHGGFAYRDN
# Method in brief: as §1
compound,measurement,setting,value
"CN(N)[C@H](c1ccccc1)[C@@H](O)c1ccccc1.O=C(O)C(O)C(O)C(=O)O [Compound 11d, (1S,2R)-2-(1-methylhydrazino)-1,2-diphenylethanol (S,S)-tartrate salt]",inhibition of human VAP-1 (in words),[1],inhibits
same,inhibition of rodent VAP-1 (in words),[2],inhibits
